Test results taken from publication PMC3911823 (The FEBS journal, 2011).
Residue numbers refer to the chain shown, from its start.

What was measured:
P450 2B4 E474D [1] = molecular target: T1, P450 2B4 E474D (Oryctolagus cuniculus, UniProt P00178, E474D); assay type: biochemical, rabbit (Oryctolagus cuniculus)
T1 sequence (P00178 with tags, fused parts or gaps E474D limits assumed): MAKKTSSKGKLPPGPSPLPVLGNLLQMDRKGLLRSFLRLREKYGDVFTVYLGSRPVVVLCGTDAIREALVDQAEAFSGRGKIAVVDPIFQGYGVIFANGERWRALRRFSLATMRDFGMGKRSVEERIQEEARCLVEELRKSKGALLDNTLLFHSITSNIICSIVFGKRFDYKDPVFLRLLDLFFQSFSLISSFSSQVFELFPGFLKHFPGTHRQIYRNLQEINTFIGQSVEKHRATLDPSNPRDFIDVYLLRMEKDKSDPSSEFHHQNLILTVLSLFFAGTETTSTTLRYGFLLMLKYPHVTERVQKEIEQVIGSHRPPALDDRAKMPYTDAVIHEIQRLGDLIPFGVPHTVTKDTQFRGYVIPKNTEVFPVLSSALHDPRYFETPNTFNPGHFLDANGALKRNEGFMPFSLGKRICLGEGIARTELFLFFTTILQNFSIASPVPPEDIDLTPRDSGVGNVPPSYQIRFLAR

P450 2B4 H172F [2] = molecular target: T2, P450 2B4 H172F (Oryctolagus cuniculus, UniProt P00178, H172F)
T2 sequence (P00178 with tags, fused parts or gaps H172F limits assumed): T1 sequence (P00178 with tags, fused parts or gaps E474D limits assumed) with H153F, D455E

P450 2B4 H172F [3] = molecular target: T2, P450 2B4 H172F; remark: listed apart in the source
P450 2B4 H172A [4] = molecular target: T3, P450 2B4 H172A (Oryctolagus cuniculus, UniProt P00178, H172A); assay type: biochemical, rabbit (Oryctolagus cuniculus)
T3 sequence (P00178 with tags, fused parts or gaps H172A limits assumed): T1 sequence (P00178 with tags, fused parts or gaps E474D limits assumed) with H153A, D455E

P450 2B4 H172Q [5] = molecular target: T4, P450 2B4 H172Q (Oryctolagus cuniculus, UniProt P00178, H172Q); assay type: biochemical, rabbit (Oryctolagus cuniculus)
T4 sequence (P00178 with tags, fused parts or gaps H172Q limits assumed): T1 sequence (P00178 with tags, fused parts or gaps E474D limits assumed) with H153Q, D455E

P450 2B4 mutants = assay type: biochemical, rabbit (Oryctolagus cuniculus); conditions: each mutant except the inactive H172F
P450 2B4 wild type = molecular target: T5, P450 2B4 wild type (Oryctolagus cuniculus, UniProt P00178); experiment: Inhibition of 7-EFC O-deethylation by imidazole inhibitors; assay type: biochemical, rabbit (Oryctolagus cuniculus)
T5 sequence (P00178 with tags, fused parts or gaps limits assumed): T1 sequence (P00178 with tags, fused parts or gaps E474D limits assumed) with D455E

P450 2B4 H172A [6] = molecular target: T3, P450 2B4 H172A; experiment: as above; assay type: biochemical, rabbit (Oryctolagus cuniculus)
P450 2B4 H172Q [7] = molecular target: T4, P450 2B4 H172Q; experiment: as above; assay type: biochemical, rabbit (Oryctolagus cuniculus)
P450 2B4 L437A = molecular target: T6, P450 2B4 L437A (Oryctolagus cuniculus, UniProt P00178, L437A); experiment: as above; assay type: biochemical, rabbit (Oryctolagus cuniculus); conditions: rabbit, pH 7.4, probe 7-EFC (50 μM), O-deethylation
T6 sequence (P00178 with tags, fused parts or gaps L437A limits assumed): T1 sequence (P00178 with tags, fused parts or gaps E474D limits assumed) with L418A, D455E

P450 2B4 E474D [8] = molecular target: T1, P450 2B4 E474D; experiment: as above; assay type: biochemical, rabbit (Oryctolagus cuniculus)
P450 2B4 E474Q = molecular target: T7, P450 2B4 E474Q (Oryctolagus cuniculus, UniProt P00178, E474Q); experiment: as above; assay type: biochemical, rabbit (Oryctolagus cuniculus)
T7 sequence (P00178 with tags, fused parts or gaps E474Q limits assumed): T1 sequence (P00178 with tags, fused parts or gaps E474D limits assumed) with D455Q

P450 2B4 H172F [9] = molecular target: T2, P450 2B4 H172F; experiment: Spectral binding titration of imidazole ligands; set-up: species or system rabbit (Oryctolagus cuniculus); conditions: 2B4 H172F versus wild type
Method in brief: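 Protein was the His-tagged 2B4dH construct (single mutants or wild type), expressed in TOPP3 cells and Ni-NTA purified. Spectra 350–700 nm recorded after serial 5 μl additions of 100 μM 4-CPI or bifonazole. Ks came from a tight-binding equation fit, and the 4-CPI/bifonazole Ks ratio was calculated.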

| decrease (change) in kcat versus wild type (P450 2B4 E474D [1]) | substrate turnover (activity) (P450 2B4 H172F [2]) | kcat (P450 2B4 H172F [3]) | decrease (change) in kcat versus wild type (P450 2B4 H172A [4]) | decrease (change) in kcat versus wild type (P450 2B4 H172Q [5]) | change in KM versus wild type (P450 2B4 mutants) | IC50 (P450 2B4 wild type) | IC50 (P450 2B4 H172A [6]) | IC50 (P450 2B4 H172Q [7]) | IC50 at 10 min (P450 2B4 L437A) | IC50 (P450 2B4 E474D [8]) | IC50 (P450 2B4 E474Q) | Ks (spectral dissociation constant) higher than wild type 2B4 (P450 2B4 H172F [9]) | Compound |
| --- | --- | --- | --- | --- | --- | --- | --- | --- | --- | --- | --- | --- | --- |
| > 20 fold | inactive | 0 s⁻¹ |  |  |  |  |  |  |  |  |  |  | CCOc1ccc2c(C(F)(F)F)cc(=O)oc2c1 [7-EFC, 7-ethoxy-4-(trifluoromethyl)coumarin] |
|  | inactive | 0 s⁻¹ | ~ 2 fold | ~ 2 fold | < 2 fold |  |  |  |  |  |  |  | COc1ccc2c(C(F)(F)F)cc(=O)oc2c1 [7-MFC, 7-methoxy-4-(trifluoromethyl)coumarin] |
|  |  |  |  |  |  | 900 nM | 580 nM | 760 nM | 50 nM | 620 nM | 810 nM | ~ 20 times | c1ccc(-c2ccc(C(c3ccccc3)n3ccnc3)cc2)cc1 (stereo not drawn) [Bifonazole, bifonazole] |
